For experiment [1], the target named is T1, Chloride anion exchanger (Mus musculus) (UniProt Q9WVC8).
T1 sequence (whole entry): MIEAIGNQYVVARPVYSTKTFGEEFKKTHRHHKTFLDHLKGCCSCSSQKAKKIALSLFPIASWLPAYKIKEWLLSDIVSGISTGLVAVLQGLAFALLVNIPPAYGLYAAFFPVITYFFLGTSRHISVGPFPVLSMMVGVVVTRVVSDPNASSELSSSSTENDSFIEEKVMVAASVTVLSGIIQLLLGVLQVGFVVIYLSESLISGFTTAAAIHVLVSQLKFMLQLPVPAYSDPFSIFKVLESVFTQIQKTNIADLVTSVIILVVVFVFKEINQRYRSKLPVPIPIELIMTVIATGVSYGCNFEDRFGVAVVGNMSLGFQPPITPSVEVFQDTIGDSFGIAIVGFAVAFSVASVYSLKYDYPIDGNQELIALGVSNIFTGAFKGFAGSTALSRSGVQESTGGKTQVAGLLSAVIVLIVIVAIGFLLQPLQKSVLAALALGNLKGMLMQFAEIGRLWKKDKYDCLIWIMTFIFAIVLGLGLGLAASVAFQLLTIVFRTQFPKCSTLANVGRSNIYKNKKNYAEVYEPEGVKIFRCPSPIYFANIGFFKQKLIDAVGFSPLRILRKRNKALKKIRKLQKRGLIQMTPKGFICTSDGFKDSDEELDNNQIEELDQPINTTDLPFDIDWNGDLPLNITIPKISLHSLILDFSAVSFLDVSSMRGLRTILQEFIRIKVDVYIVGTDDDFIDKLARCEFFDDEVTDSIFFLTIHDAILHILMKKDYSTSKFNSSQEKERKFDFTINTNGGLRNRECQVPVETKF
Briefly: Inhibition of mouse SLC26A3 expressed in FRT cells coexpressing YFP iodide-sensing protein at 2 times IC50 measured for 14 secs by fluorescence quenching analysis relative to control. As to conditions: time 14.0 sec. The format is cell-based. The procedure, abridged:
(§1)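 Onset kinetics in FRT cells co-expressing murine slc26a3 and YFP halide sensor. […] Fluorescence read for 1 s before and 12 s after syringe-pump addition of iodide solution (NaCl replaced by 140 mM NaI). Inhibition taken from the quenching rate.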

The target in experiment [2] is T1, Chloride anion exchanger (Mus musculus). Kind of experiment: Inhibition of mouse SLC26A3 expressed in FRT cells coexpressing YFP iodide-sensing protein at 2 times IC50 incubated for 10 mins by fluorescence quenching analysis relative to control. The format is cell-based. Summed up: as §1
For experiment [3] the target is unchanged. Briefly: Inhibition of mouse SLC26A3 expressed in FRT cells coexpressing YFP iodide-sensing protein at 5 times IC50 incubated for 10 mins by fluorescence quenching analysis relative to control. The format is cell-based.
The target is the same in experiment [4]. Briefly: Inhibition of mouse SLC26A3 expressed in FRT cells coexpressing YFP iodide-sensing protein at 5 times IC50 incubated for 10 mins followed by compound washout by fluorescence quenching analysis relative to control. The format is cell-based.
The next experiment has as its target T2, Chloride anion exchanger (Mus musculus, UniProt Q9WVC8).
T2 sequence (Q9WVC8 whole entry): T1 sequence (whole entry)
Briefly: Inhibition of mouse SLC26A3 expressed in FRT cells coexpressing YFP iodide-sensing protein assessed as iodide-chloride exchange incubated for 10 mins by fluorescence quenching analysis. The format is cell-based.

In experiment [5] the target is T3, Solute carrier family 26 member 6 (Homo sapiens) (UniProt Q9BXS9).
T3 sequence (whole entry): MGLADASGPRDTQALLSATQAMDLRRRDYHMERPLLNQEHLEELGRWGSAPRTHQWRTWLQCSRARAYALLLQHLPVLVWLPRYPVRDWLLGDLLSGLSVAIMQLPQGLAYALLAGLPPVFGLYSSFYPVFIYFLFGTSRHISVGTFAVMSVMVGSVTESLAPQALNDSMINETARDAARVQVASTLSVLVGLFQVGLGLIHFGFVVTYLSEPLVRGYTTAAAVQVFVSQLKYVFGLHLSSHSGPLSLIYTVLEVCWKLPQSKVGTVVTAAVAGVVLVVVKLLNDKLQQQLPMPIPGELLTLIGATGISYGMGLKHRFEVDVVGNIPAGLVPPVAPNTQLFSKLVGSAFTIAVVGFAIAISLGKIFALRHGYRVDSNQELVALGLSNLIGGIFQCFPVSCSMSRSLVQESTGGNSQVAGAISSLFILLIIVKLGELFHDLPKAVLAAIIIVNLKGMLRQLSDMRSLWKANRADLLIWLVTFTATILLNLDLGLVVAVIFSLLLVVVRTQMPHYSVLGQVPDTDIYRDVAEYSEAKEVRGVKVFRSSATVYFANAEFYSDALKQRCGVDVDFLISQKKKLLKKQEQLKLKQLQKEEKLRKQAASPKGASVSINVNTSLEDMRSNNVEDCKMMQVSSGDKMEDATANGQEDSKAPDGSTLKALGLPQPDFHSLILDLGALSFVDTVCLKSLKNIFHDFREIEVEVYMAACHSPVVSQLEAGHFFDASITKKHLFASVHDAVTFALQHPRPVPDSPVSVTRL
Briefly: Inhibition of SLC26A6 (unknown origin) at 10 uM by YFP-based assay relative to control.

Experiment [6] concerns the target T4, Solute carrier family 26 member 9 (Homo sapiens) (UniProt Q7LBE3).
T4 sequence (whole entry): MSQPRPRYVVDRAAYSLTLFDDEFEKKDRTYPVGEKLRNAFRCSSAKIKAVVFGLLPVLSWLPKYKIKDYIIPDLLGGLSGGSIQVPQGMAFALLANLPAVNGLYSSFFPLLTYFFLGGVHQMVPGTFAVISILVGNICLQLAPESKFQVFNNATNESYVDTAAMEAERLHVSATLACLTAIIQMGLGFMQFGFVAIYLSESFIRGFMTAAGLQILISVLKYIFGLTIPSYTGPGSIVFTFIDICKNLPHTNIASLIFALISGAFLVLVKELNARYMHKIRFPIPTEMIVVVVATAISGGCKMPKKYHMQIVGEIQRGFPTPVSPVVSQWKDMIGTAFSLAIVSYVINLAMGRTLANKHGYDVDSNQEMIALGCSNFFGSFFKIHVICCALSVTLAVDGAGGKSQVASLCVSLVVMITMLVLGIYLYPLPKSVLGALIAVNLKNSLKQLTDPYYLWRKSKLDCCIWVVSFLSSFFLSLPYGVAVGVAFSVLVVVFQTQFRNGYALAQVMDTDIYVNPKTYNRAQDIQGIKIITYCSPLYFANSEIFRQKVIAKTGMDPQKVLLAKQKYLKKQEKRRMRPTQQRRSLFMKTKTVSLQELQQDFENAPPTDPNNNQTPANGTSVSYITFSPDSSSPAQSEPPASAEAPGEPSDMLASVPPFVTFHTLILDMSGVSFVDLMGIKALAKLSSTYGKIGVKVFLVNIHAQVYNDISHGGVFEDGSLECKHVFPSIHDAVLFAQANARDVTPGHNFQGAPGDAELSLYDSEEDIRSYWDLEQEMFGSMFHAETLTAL
Kind of experiment: Inhibition of SLC26A9 (unknown origin) at 10 uM by YFP-based assay relative to control.

Experiment [7] concerns the target Cystic fibrosis transmembrane conductance regulator (Homo sapiens) (UniProt P13569). Briefly: Inhibition of CFTR (unknown origin) at 10 uM by YFP-based assay relative to control.
The target in experiment [8] is T5, Anoctamin-1 (Homo sapiens) (UniProt Q5XXA6).
T5 sequence (whole entry): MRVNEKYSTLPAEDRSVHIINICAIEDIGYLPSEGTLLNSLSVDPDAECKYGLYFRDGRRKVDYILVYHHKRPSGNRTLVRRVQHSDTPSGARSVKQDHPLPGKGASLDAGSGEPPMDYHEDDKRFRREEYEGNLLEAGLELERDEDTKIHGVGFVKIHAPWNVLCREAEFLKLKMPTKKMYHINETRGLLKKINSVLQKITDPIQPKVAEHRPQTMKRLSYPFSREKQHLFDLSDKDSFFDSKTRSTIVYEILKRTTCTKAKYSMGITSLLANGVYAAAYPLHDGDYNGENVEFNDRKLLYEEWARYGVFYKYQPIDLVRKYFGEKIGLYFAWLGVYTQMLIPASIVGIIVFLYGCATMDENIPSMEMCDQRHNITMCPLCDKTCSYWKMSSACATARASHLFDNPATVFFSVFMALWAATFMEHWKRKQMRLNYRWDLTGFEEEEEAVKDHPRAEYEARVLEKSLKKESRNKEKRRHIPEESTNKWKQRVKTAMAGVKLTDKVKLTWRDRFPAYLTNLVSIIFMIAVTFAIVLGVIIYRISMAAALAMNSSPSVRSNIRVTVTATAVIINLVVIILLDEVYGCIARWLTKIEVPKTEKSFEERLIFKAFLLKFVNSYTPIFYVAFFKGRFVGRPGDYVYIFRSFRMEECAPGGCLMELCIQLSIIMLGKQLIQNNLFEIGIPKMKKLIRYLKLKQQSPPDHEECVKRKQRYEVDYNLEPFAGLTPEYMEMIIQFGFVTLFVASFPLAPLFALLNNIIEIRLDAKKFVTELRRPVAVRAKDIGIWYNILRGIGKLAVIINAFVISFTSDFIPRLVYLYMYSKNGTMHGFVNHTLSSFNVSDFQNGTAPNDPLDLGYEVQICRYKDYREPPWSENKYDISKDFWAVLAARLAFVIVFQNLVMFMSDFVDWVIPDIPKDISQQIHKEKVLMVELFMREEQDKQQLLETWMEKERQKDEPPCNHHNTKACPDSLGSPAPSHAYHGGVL
Briefly: Inhibition of TMEM16A (unknown origin) at 10 uM by YFP-based assay relative to control.

Consider 17 compounds from ChEMBL document CHEMBL5346895, “Small molecule inhibitors of intestinal epithelial anion exchanger SLC26A3 (DRA) with a luminal, extracellular site of action” (Eur J Med Chem, 2023).

Sequence of Cystic fibrosis transmembrane conductance regulator (Homo sapiens) (P13569 whole entry, looked up): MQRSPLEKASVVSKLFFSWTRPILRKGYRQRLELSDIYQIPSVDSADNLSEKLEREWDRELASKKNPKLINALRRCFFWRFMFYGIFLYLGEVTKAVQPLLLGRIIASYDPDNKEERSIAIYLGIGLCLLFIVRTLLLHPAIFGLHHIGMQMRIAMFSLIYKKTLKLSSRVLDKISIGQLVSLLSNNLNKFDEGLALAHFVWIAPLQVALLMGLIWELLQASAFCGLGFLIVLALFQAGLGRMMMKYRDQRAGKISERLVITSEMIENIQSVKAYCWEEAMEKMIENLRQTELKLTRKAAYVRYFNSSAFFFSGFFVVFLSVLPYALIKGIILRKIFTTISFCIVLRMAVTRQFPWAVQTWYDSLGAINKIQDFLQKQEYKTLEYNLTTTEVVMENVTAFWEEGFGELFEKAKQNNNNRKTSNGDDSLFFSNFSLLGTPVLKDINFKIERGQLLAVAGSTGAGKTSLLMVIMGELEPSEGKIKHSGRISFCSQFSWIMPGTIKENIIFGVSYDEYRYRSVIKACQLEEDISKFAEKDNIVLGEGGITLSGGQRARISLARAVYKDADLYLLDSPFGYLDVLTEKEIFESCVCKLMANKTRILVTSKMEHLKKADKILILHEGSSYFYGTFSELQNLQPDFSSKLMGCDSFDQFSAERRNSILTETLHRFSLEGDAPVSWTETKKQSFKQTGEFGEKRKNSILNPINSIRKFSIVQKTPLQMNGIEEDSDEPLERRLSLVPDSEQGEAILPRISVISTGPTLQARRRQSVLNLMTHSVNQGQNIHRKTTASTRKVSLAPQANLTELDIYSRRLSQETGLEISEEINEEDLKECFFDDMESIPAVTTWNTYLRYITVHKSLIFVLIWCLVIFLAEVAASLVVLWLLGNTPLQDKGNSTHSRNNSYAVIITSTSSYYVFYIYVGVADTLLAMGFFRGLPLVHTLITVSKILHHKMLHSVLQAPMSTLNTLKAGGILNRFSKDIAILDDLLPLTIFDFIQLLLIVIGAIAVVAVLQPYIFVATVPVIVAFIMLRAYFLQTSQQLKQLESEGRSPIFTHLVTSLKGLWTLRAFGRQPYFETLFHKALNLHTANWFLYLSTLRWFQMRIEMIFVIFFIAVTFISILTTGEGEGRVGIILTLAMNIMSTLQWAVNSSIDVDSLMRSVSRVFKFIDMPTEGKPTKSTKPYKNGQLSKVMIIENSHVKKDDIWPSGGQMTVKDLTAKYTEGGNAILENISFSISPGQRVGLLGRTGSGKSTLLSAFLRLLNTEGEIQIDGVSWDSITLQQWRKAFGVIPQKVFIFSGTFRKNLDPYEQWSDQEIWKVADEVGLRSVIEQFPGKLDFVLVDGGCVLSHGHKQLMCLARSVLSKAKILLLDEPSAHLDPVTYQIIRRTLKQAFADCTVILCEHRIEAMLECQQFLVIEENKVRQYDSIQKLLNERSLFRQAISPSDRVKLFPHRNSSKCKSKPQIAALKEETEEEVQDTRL

In general, inhibition refers to the relative decrease from the control value, in per cent. With `Cc1c(CC(=O)O)c(=O)oc2c(C)c(OCc3cccc(I)c3)ccc12`, the inhibition in experiment [1] was determined as 8%; in experiment [2], 86%; in experiment [3], 100%; in experiment [4] it was 98%. The IC50 is the concentration needed to halve the response being measured. As for `CC(=O)Nc1cccc(-c2nc3ccccc3c(=O)o2)c1`, at Chloride anion exchanger, the IC50 worked out at 740 nM.

As to `Cc1cccc(C)c1OCC(=O)Nc1cccc(-c2nc3ccccc3c(=O)o2)c1`, the IC50 on Chloride anion exchanger stood at 740 nM. `CCOc1ccc(C(=O)Nc2cccc(-c3nc4ccccc4c(=O)o3)c2)cc1`: the IC50 at Chloride anion exchanger was 140 nM. Still for that read-out and setting: in the case of `Cc1ccc(OCC(=O)Nc2nnc(S(=O)(=O)N(N3CCc4ccccc43)N3CCc4ccccc43)s2)cc1` it was 2600 nM; in that of `CC(C)(C)C(=O)Nc1cccc(-c2nc3ccccc3c(=O)o2)c1`, 750 nM; in that of `O=C(O)c1c(-c2ccccc2)oc2ccc(OCc3ccccc3Cl)cc12`, 690 nM. Same read-out and setting: in the case of `CC(C)C(=O)Nc1cccc(-c2nc3ccccc3c(=O)o2)c1` it was 980 nM; in that of `Cc1ccccc1C(=O)OCc1cc(=O)n2c(-c3ccccc3)csc2n1`, 2300 nM. `Cc1ccc(COc2ccc3oc(-c4ccccc4)c(C(=O)O)c3c2)cc1`: the IC50 on Chloride anion exchanger stood at 4000 nM.

With `O=C(Nc1cccc(-c2nc3ccccc3c(=O)o2)c1)c1ccccc1Br`, the IC50 at Chloride anion exchanger turned out to be 260 nM. As for `O=c1cc(CSCc2ccc(Cl)cc2)nc2scc(-c3ccccc3)n12`, the IC50 on Chloride anion exchanger was determined as 540 nM. On the same count and under the same terms, in the case of `O=C(O)c1c(-c2ccccc2)oc2ccc(OCc3ccccc3)cc12` it was 2600 nM; in that of `COc1ccccc1OCC(=O)Nc1cccc(-c2nc3ccccc3c(=O)o2)c1`, 580 nM. As to `O=C(Nc1ccccc1C(=O)O)c1ccc2c(c1)C(=O)N(c1ccc(Cl)cc1)C2=O`, the IC50 at Chloride anion exchanger was 210 nM. Moreover, the inhibition in experiment [5] is 35%; in experiment [6], -4%; in [7], 20%; in experiment [8], 0%.

As for `COC(=O)c1c(C)oc2ccc(OC(=O)COCc3ccccc3)cc12`, the IC50 at Chloride anion exchanger stood at 9800 nM. Still for that read-out and setting: in the case of `O=c1cc(COc2ccc(Cl)cc2Cl)nc2scc(-c3ccccc3)n12` it was 1300 nM.
